ChEMBL document CHEMBL1153011, “Mechanism of unusual formation of 3-(5-phenyl-3H-[1,2,4]dithiazol-3-yl)chromen-4-ones and 4-oxo-4H-chromene-3-carbothioic acid N-phenylamides and their antimicrobial evaluation” (2009)
≈ marks a conversion by molar mass, not a printed value. Calls of active or inactive are those of the source. The rule behind the calls is not given here.

Columns and labels:
Pseudomonas aeruginosa [1] = test: Antibacterial activity against Pseudomonas aeruginosa MTCC 741 at 5 x 10^-5 ug/ml after 24 hrs by disk diffusion assay; assay type: functional, organism-based
In short: (§1)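 Disk diffusion. 100 µl of 4-h nutrient-broth cultures spread on Mueller Hinton agar. Compounds in DMSO (1/10) applied to 8 mm paper disks. After 24 h at 37 °C, growth-inhibition zone diameter measured. DMSO negative control; chloramphenicol and ciprofloxacin positive controls.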

Pseudomonas aeruginosa [2] = test: Antibacterial activity against Pseudomonas aeruginosa MTCC 741 at 1 x 10^-4 ug/ml after 24 hrs by disk diffusion assay; assay type: functional, organism-based; in short: as §1
Staphylococcus aureus [3] = test: Antibacterial activity against Staphylococcus aureus MTCC 740 at 5 x 10^-5 ug/ml after 24 hrs by disk diffusion assay; assay type: functional; details: MTCC 740, 24 h, read-out: GI; in short: as §1
Escherichia coli [4] = test: Antibacterial activity against Escherichia coli MTCC 119 at 2.5 x 10^-5 ug/ml after 24 hrs by disk diffusion assay; assay type: functional; details: MTCC 119, 24 h, read-out: GI; in short: as §1
Aspergillus niger = test: Antifungal activity against Aspergillus niger MTCC 281 after 24 to 72 hrs by broth dilution method; assay type: functional
In short: (§2)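 Fungi grown at 25 °C on Sabouraud dextrose agar. Compounds dissolved in DMSO (1/10) and tested at several concentrations in Sabouraud dextrose broth in tubes. Conidial suspension at final 1 × 10^5 CFU/ml, with growth and sterility control tubes. […] DMSO negative control; fluconazole positive control.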

Shigella flexneri [5] = test: Antibacterial activity against Shigella flexneri MTCC 1457 after overnight incubation by broth dilution method; assay type: functional
In short: (§3)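 Bacteria grown at 37 °C on nutrient agar. Compounds dissolved in DMSO (1/10) and tested in twofold serial dilutions in Mueller Hinton broth in tubes. Inoculum was a McFarland-standardized suspension, final 5 × 10^5 CFU/ml, with growth and sterility control tubes. Incubation overnight at 37 °C. MIC read by OD600 as the lowest concentration with no turbidity. DMSO negative control; chloramphenicol and ciprofloxacin positive controls.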

Staphylococcus aureus [6] = test: Antibacterial activity against Staphylococcus aureus MTCC 740 at 1 x 10^-4 ug/ml after 24 hrs by disk diffusion assay; assay type: functional; details: MTCC 740, 24 h, read-out: GI; in short: as §1
Staphylococcus aureus [7] = test: Antibacterial activity against Staphylococcus aureus MTCC 740 at 2.5 x 10^-5 ug/ml after 24 hrs by disk diffusion assay; assay type: functional; details: MTCC 740, 24 h, read-out: GI; in short: as §1
Pseudomonas aeruginosa [8] = test: Antibacterial activity against Pseudomonas aeruginosa MTCC 741 after overnight incubation by broth dilution method; assay type: functional; in short: as §3
Escherichia coli [9] = test: Antibacterial activity against Escherichia coli MTCC 119 after overnight incubation by broth dilution method; assay type: functional; in short: as §3
Shigella flexneri [10] = test: Antibacterial activity against Shigella flexneri MTCC 1457 at 5 x 10^-5 ug/ml after 24 hrs by disk diffusion assay; assay type: functional; details: MTCC 1457, 24 h, read-out: GI; in short: as §1
Escherichia coli [11] = test: Antibacterial activity against Escherichia coli MTCC 119 at 5 x 10^-5 ug/ml after 24 hrs by disk diffusion assay; assay type: functional; details: MTCC 119, 24 h, read-out: GI; in short: as §1
Shigella flexneri [12] = test: Antibacterial activity against Shigella flexneri MTCC 1457 at 1 x 10^-4 ug/ml after 24 hrs by disk diffusion assay; assay type: functional; details: MTCC 1457, 24 h, read-out: GI; in short: as §1
Escherichia coli [13] = test: Antibacterial activity against Escherichia coli MTCC 119 at 1 x 10^-4 ug/ml after 24 hrs by disk diffusion assay; assay type: functional; details: MTCC 119, 24 h, read-out: GI; in short: as §1
Staphylococcus aureus [14] = test: Antibacterial activity against Staphylococcus aureus MTCC 740 after overnight incubation by broth dilution method; assay type: functional; in short: as §3
Pseudomonas aeruginosa [15] = test: Antibacterial activity against Pseudomonas aeruginosa MTCC 741 at 2.5 x 10^-5 ug/ml after 24 hrs by disk diffusion assay; assay type: functional, organism-based; in short: as §1
Shigella flexneri [16] = test: Antibacterial activity against Shigella flexneri MTCC 1457 at 2.5 x 10^-5 ug/ml after 24 hrs by disk diffusion assay; assay type: functional; details: MTCC 1457, 24 h, read-out: GI; in short: as §1
Geotrichum candidum = test: Antifungal activity against Geotrichum candidum MTCC 3993 after 24 to 72 hrs by broth dilution method; assay type: functional; in short: as §2
Candida albicans = test: Antifungal activity against Candida albicans MTCC 227 after 24 to 72 hrs by broth dilution method; assay type: functional; in short: as §2
Candida tropicalis = test: Antifungal activity against Candida tropicalis MTCC 230 after 24 to 72 hrs by broth dilution method; assay type: functional; in short: as §2

| Structure (SMILES) | growth inhibition (GI) (Pseudomonas aeruginosa [1]) | growth inhibition (GI) (Pseudomonas aeruginosa [2]) | inhibition of growth at 50 pg/mL (Staphylococcus aureus [3]) [%] | inhibition of growth at 25 pg/mL (Escherichia coli [4]) [%] | MIC (Aspergillus niger) [µg/mL] | MIC (Shigella flexneri [5]) [µg/mL] | inhibition of growth at 0.0001 µg/mL (Staphylococcus aureus [6]) [%] | inhibition of growth at 25 pg/mL (Staphylococcus aureus [7]) [%] | MIC (Pseudomonas aeruginosa [8]) | MIC (Escherichia coli [9]) [µg/mL] | inhibition of growth at 50 pg/mL (Shigella flexneri [10]) [%] | inhibition of growth at 50 pg/mL (Escherichia coli [11]) [%] | inhibition of growth at 0.0001 µg/mL (Shigella flexneri [12]) [%] | inhibition of growth at 0.0001 µg/mL (Escherichia coli [13]) [%] | MIC (Staphylococcus aureus [14]) [µg/mL] | growth inhibition (GI) (Pseudomonas aeruginosa [15]) | inhibition of growth at 25 pg/mL (Shigella flexneri [16]) [%] | MIC (Geotrichum candidum) [µg/mL] | MIC (Candida albicans) [µg/mL] | MIC (Candida tropicalis) [µg/mL] |
| --- | --- | --- | --- | --- | --- | --- | --- | --- | --- | --- | --- | --- | --- | --- | --- | --- | --- | --- | --- | --- |
| O=c1c(C(=S)Nc2ccccc2)coc2ccccc12 | inactive | inactive | 76.2 | 38.5 | 90 (≈ 320 µM) | 92 (≈ 327 µM) | 100 | 35.6 | inactive | 62 (≈ 220 µM) | 55.3 | 85.5 | 100 | 100 | 70 (≈ 249 µM) | inactive | – | – | – | – |
| O=C(N[C@H](CO)[C@H](O)c1ccc([N+](=O)[O-])cc1)C(Cl)Cl [CHLORAMPHENICOL] | – | – | – | – | – | 5.6 (≈ 17.3 µM) | – | – | 2.7 µg/mL (≈ 8.36 µM) | 2.5 (≈ 7.74 µM) | – | – | – | – | 13.6 (≈ 42.1 µM) | – | – | – | – | – |
| O=c1c(C(=S)Nc2ccccc2)coc2ccc(F)cc12 | inactive | inactive | – | – | 120 (≈ 401 µM) | – | – | – | inactive | 68 (≈ 227 µM) | – | 73.8 | – | 100 | – | inactive | – | – | – | – |
| O=c1c(C2N=C(c3ccccc3)SS2)coc2cc(Cl)c(F)cc12 (stereo not given) | inactive | inactive | 68.7 | – | 90 (≈ 238 µM) | 52 (≈ 138 µM) | 100 | 32.9 | inactive | 350 (≈ 926 µM) | 98.5 | 14 | 100 | 30.5 | 72 (≈ 191 µM) | inactive | 48.3 | 5 (≈ 13.2 µM) | 40 (≈ 106 µM) | 28 (≈ 74.1 µM) |
| O=C(O)c1cn(C2CC2)c2cc(N3CCNCC3)c(F)cc2c1=O [CIPROFLOXACIN] | – | – | – | – | – | 1.4 (≈ 4.23 µM) | – | – | 1.8 µg/mL (≈ 5.43 µM) | 1.2 (≈ 3.62 µM) | – | – | – | – | 0.9 (≈ 2.72 µM) | – | – | – | – | – |
| Cc1ccc2occ(C3N=C(c4ccccc4)SS3)c(=O)c2c1 (stereo not given) | inactive | inactive | 92.7 | – | 150 (≈ 442 µM) | 82 (≈ 242 µM) | 100 | 35 | inactive | 132 (≈ 389 µM) | 60.9 | 30 | 100 | 72.5 | 54 (≈ 159 µM) | inactive | 21 | 95 (≈ 280 µM) | 60 (≈ 177 µM) | 52 (≈ 153 µM) |
